Assay results as given in ChEMBL document CHEMBL1157439, “Novel benzimidazole derivatives as selective CB2 agonists” (Bioorg Med Chem Lett, 2008).

Legend:
Cannabinoid receptor 2 [1] = target: T1, Cannabinoid receptor 2 (Homo sapiens, UniProt P34972); test: Agonist activity at cloned human CB2 receptor in Sf9 cells assessed by [35S]GTPgammaS binding assay relative to delta9-THC; format: functional
Cannabinoid receptor 1 = Cannabinoid receptor 1 (Homo sapiens, UniProt P21554); test: Displacement of [3H]CP-55940 from human CB1 receptor
Cannabinoid receptor 2 [2] = target: T1, Cannabinoid receptor 2; test: Agonist activity at cloned human CB2 receptor in Sf9 cells assessed as stimulation of [35S]GTPgammaS binding assay; format: functional
In short: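 Sf9 membranes carrying cloned human CB2, in 50 mM Hepes, 20 mM NaOH, 100 mM NaCl, 1 mM EDTA, 5 mM MgCl2, 0.1% BSA plus GDP, pH 7.4. 10-point dose–response with [35S]GTPγS (~130,000 dpm/well), 1 h, room temperature. Filtered and washed (Tris/MgCl2/NaCl pH 7.4, 4 °C), then scintillation counted.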

Cannabinoid receptor 2 [3] = target: T1, Cannabinoid receptor 2; test: Displacement of [3H]CP-55940 from human CB2 receptor

Sequence of Cannabinoid receptor 1 (P21554 whole entry): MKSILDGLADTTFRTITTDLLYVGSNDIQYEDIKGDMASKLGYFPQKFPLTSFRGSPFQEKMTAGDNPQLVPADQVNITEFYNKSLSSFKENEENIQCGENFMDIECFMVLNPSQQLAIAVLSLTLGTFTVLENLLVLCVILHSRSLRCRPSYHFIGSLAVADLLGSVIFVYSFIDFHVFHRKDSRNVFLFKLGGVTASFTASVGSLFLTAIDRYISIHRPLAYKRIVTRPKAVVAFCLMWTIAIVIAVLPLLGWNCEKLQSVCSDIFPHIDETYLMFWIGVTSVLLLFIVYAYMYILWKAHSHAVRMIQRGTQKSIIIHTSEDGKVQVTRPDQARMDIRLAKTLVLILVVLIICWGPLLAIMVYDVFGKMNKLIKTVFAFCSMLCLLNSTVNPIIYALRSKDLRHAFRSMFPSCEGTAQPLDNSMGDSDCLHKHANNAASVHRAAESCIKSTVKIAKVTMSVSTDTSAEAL
T1 sequence (P34972 whole entry): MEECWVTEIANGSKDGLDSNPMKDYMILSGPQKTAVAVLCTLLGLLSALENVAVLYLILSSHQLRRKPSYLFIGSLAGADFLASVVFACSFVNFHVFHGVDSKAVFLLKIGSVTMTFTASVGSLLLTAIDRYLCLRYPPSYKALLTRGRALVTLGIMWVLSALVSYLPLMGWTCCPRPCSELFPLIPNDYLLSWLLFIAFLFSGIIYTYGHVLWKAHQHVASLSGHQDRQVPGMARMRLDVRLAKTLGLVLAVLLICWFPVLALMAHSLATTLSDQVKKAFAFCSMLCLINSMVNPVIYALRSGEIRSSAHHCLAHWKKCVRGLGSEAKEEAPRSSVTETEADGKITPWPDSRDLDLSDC

Structure (SMILES) | Emax (Cannabinoid receptor 2 [1]) [%] | Ki (Cannabinoid receptor 1) [nM] | EC50 (Cannabinoid receptor 2 [2]) [nM] | Ki (Cannabinoid receptor 2 [3]) [nM]
CCOc1ccc(Cc2nc3cc(N(C)C(=O)c4cccs4)ccc3n2CC2CC2)cc1 | 51 | 2480 | 2.6 | 5
CCCN(CCC)C(=O)c1ccc2c(c1)nc(Cc1ccc(OCC)cc1)n2CC1CC1 | 67 | 2610 | 2 | 2.8
CCOc1ccc(Cc2nc3cc(C(=O)N(CC)CC)ccc3n2CC2CCNCC2)cc1 |  | > 5000 |  | 2920
CCOc1ccc(Cc2nc3cc(N(C)C(=O)CC(C)C)ccc3n2CC2CC2)cc1 | 54 | > 5000 | 2.7 | 4
CCOc1ccc(Cc2nc3cc(C(=O)N(CC)CC)ccc3n2Cc2ccccn2)cc1 | 77 | > 5000 | 25 | 39
CCOc1ccc(Cc2nc3cc(C(=O)N(C)C4CCCCC4)ccc3n2CC2CC2)cc1 | 60 | > 5000 | 4.2 | 11
CCOc1ccc(Cc2nc3cc(C(=O)N(CC)CC)ccc3n2Cc2ccco2)cc1 | 78 | > 5000 | 3.3 | 11
CCOc1ccc(Cc2nc3cc(C(=O)N4CCCC4)ccc3n2CC2CC2)cc1 | 51 | > 5000 | 6.2 | 14
Cc1c(C(=O)c2cccc3ccccc23)c2cccc3c2n1[C@H](CN1CCOCC1)CO3 | 64 |  |  | 
CCN(CC)C(=O)c1ccc2c(c1)nc(Cc1ccc(OCC3CC3)cc1)n2CCC(C)C | 75 | 4190 | 43 | 53
CCOc1ccc(Cc2nc3cc(C(=O)N(CC)CC)ccc3n2CC2CC2)nc1 | 63 | > 5000 | 22 | 27
CCOc1ccc(Cc2nc3cc(C(=O)N(CC(F)(F)F)CC(F)(F)F)ccc3n2CC2CC2)cc1 | 51 | 4530 | 2 | 
CCOc1ccc(Cc2nc3cc(C(=O)N(CC)CC)ccc3n2Cc2ccccc2)cc1 | 88 | 4770 | 1.1 | 12
CCN(CC)C(=O)c1ccc2c(c1)nc(Cc1ccc(OC(F)(F)F)cc1)n2CCC(C)C | 29 | > 5000 | 11 | 25
CCOc1ccc(Cc2nc3cc(NC(C)=O)ccc3n2CC2CC2)cc1 |  | > 5000 |  | > 5000
CCOc1ccc(Cc2nc3cc(C(=O)N(CC)CC)ccc3n2CC2CCC2)cc1 | 64 | 3120 | 1.3 | 1.6
CCOc1ccc(Cc2nc3cc(N(C)C(=O)N4CCCCC4)ccc3n2CC2CC2)cc1 | 60 | 3480 | 3.3 | 4
CCOc1ccc(Cc2nc3cc(C(=O)N(CC)CC)ccc3n2Cc2ccncc2)cc1 | 78 | > 5000 | 5 | 16
CCN(CC)C(=O)c1ccc2c(c1)nc(Cc1ccc(OCC(F)(F)F)cc1)n2CCC(C)C | 68 | > 5000 | 65 | 57
CCOc1ccc(Cc2nc3cc(NC)ccc3n2CC2CC2)cc1 |  | > 5000 |  | 4340
CCOc1ccc(Cc2nc3cc(N(C)C(=O)N(CC)CC)ccc3n2CC2CC2)cc1 | 48 | > 5000 | 2 | 5.9
CCOc1ccc(Cc2nc3cc(C(=O)N(CC)CC)ccc3n2CC2CCOCC2)cc1 | 89 | 1210 | 1 | 3.9
CCOc1ccc(C(=O)c2nc3cc(C(=O)N(CC)CC)ccc3n2CCC(C)C)cc1 | 55 | > 5000 | 25 | 35
CCN(CC)C(=O)c1ccc2c(c1)nc(Cc1ccc(OC3CCCCC3)cc1)n2CCC(C)C |  | > 5000 |  | 526
